High-throughput results: PubChem, several laboratories
SUMO HTRF inh: SUMOylation inhibition; HTRF SUMOylation assay, SAE1/SAE2 + UBC9, in vitro; 0.36% of 290,000 active; AID 2006; inhibition, % at 35 µM; P63279; in the data active = inhibition above about 50%, passing the limit was not always enough
Target sequence (P63279 whole entry, looked up): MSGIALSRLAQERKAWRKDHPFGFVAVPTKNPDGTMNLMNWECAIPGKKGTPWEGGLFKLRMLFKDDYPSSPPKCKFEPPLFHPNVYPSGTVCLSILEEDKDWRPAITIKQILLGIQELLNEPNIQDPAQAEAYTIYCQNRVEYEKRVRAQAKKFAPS
PfGluPho inh: PfG6PD (Plasmodium falciparum) enzyme inhibition | 0.78% of 350,000 active | AID 504690 | inhibition, % at 20 µM | PfGluPho enzyme, NADPH resazurin-diaphorase fluorescence;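 active = inhibition reaching at least a set limit at 20 µM in the primary screen, cut at about 59% in these data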;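 also: 0% = DMSO wells with substrate and 100% = DMSO wells lacking glucose-6-phosphate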
A3A deaminase: inhibitors of human APOBEC3A DNA deaminase; P31941; recombinant A3A, FAM/TAMRA ssDNA deamination fluorescence; inhibition, % at 20 µM; 0.41% of 330,000 active;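 active = at least 40% inhibition at 20 µM here, with at most 30% in a related deaminase screen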;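 also: plate controls were A3A with DMSO for no effect and wells lacking A3A enzyme for full effect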
Target sequence (P31941 whole entry, looked up): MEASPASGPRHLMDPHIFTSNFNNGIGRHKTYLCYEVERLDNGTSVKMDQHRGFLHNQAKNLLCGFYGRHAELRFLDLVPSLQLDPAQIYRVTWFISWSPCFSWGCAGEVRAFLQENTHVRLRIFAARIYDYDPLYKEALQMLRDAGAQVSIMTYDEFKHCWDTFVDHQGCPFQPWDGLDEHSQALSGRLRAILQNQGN
PfM18AAP inh-1: blocks P. falciparum M18 aspartyl aminopeptidase; recombinant PfM18AAP, H-Glu-NHMec fluorogenic cleavage; inhibition, % at 7.35 µM; 1.2% of 290,000 active;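 active = inhibition above the campaign mean inhibition over all tested compounds plus 3 SD, cut at about 28% in these data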;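 also: 0% = plate median of test compound wells and 100% = 2 mM ZnCl2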
HKDC1 inhibitor: blocks human hexokinase HKDC1 activity; Q2TB90; recombinant HKDC1, G6PDH/diaphorase resazurin coupled fluorescence; inhibition, % at 20 µM; 0.16% of 340,000 active; AID 493160;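 active = inhibition above about 35% when tested at 20 µM, limit read from the data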;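 also: plate controls were DMSO wells with enzyme for no effect and DMSO wells lacking enzyme for full effect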
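Assay system: recombinant HKDC1 hexokinase; detection: coupled resazurin fluorescence, excitation 525 nm, emission 613 nm; benchmarks: DMSO-plus-enzyme-mix negative control, buffer-substituted positive control; compound dosing: single 20 µM dose; schedule: 90 min at room temperature in dark; also added: glucose plus 1 mM ATP as hexokinase substrates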
A3G deaminase: APOBEC3G (human) deaminase inhibition. Q9HC16. recombinant A3G, ssDNA deamination FAM/TAMRA fluorescence. AID 493012. 0.28% of 330,000 active. inhibition, % at 20 µM;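 active = inhibition of at least 40% at 20 µM, with no more than 30% in the related APOBEC3A deaminase screen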;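 also: plate controls were DMSO wells with A3G for no effect and wells lacking A3G enzyme for full effect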
PfM18AAP inh-2: PfM18AAP inhibition, confirmation. shares compounds with PfM18AAP inh-1. recombinant PfM18AAP, H-Glu-NHMec fluorogenic cleavage. inhibition, % at 7.35 µM. 28% of 2,400 active. AID 2170;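 active = mean inhibition over replicate wells above the hit cutoff set for the earlier primary screen, cut at about 29% in these data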;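 also: 0% = median of test compound wells and 100% = 2 mM ZnCl2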
CTSL1 confirm: counter-screen for PFM18AAP inhibitors: confirmation of human cathepsin L inhibitors | shares compounds with PfM18AAP inh-1 | purified cathepsin L1, Z-Leu-Arg-MCA fluorescence | inhibition, % at 5.96 µM | 2,400 tested, under 10 active;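 active = average inhibition across replicates above the hit cutoff set in the earlier primary screen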;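 also: 0% = median of test compound wells and 100% = Z-Phe-Ala-diazomethylketone 1 µM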
Target sequence (P07711 whole entry, looked up): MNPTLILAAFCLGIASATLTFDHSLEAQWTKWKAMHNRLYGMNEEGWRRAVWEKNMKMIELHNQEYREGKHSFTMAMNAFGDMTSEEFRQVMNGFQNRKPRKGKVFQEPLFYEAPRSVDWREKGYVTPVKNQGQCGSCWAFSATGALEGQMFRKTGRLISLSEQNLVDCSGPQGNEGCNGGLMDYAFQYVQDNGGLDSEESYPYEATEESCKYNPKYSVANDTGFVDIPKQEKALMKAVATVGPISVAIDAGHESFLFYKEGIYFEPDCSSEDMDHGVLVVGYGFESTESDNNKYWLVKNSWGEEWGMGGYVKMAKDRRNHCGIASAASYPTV
Numbers without * were called inactive; · = not tested or not shown. Hits are enriched below; roughly 2.4% of the tested compounds scored in any of these assays.

SMILES	SUMO HTRF inh	PfGluPho inh	A3A deaminase	PfM18AAP inh-1	HKDC1 inhibitor	A3G deaminase	PfM18AAP inh-2	CTSL1 confirm
S=C(N/N=C/c1ccccc1)N1CCOCC1	-8.4	27.5	-0.1	34.3*	-18.5	-7.1	-40.4	34.7*
Cc1cc(C)c(-c2c(O)c3c(n(C)c2=O)CC(C)(C)CC3=O)c(C)c1	0.2	19.3	1.7	-5.2	8.1	-2.0	·	·
COc1cc(/C=C2/C(=O)N(c3ccc(C(=O)O)cc3)N=C2C)cc(OC)c1O	43.0	45.0	-2.6	49.9*	8.2	-8.0	28.6*	-2.2
Nc1nncn1C(=O)c1cc(Br)ccc1Cl	-0.5	-1.5	1.9	46.0*	-1.9	-2.7	47.5*	9.9
CCN1CCN(CC(=O)c2c[nH]c3ccccc23)CC1	13.9	-5.4	-2.1	-3.2	-0.3	-6.6	·	·
Cc1oc(C(C)(C)C)cc1C(=O)N1CCN(c2ncccc2C(F)(F)F)CC1	40.8	16.3	2.4	-6.9	1.6	1.4	·	·
CCOc1ccccc1Oc1c(C)oc2cc(OC(=O)c3ccco3)ccc2c1=O	37.4	-13.4	-1.4	-13.4	-0.8	-5.6	·	·
CSc1ccc(S(=O)(=O)NCc2ccccc2C)cc1	-5.1	-12.1	5.9	8.8	-4.1	-2.2	·	·
CCOC(=O)C1=C(C)N=c2s/c(=C\c3ccc(OC(C)=O)cc3)c(=O)n2C1/C=C/c1ccccc1 (stereo not given)	-11.6	45.1	-4.2	1.4	1.5	-17.3	·	·
O=C(NC1(C(F)(F)F)Oc2ccccc2O1)N1CCCC1	-11.8	5.8	-1.5	75.4*	2.1	-1.8	45.3*	-1.5
Cc1cccc(C(=O)NC(=S)NNC(=O)c2cccs2)c1	4.8	22.3	1.5	33.5*	-12.9	10.5	-27.5	1.7
CN(C)/C=C1\NC(=S)N(c2ccc(Cl)cc2)C1=O	11.0	44.7	-1.3	67.5*	-8.9	-0.7	44.1*	1.7
CCOC(=O)c1c(C)oc2c(CC(=O)c3ccccc3)c(Cl)c(O)c(O)c12	11.8	-17.7	·	44.6*	-10.1	·	24.2	3.1
CC(C)CCNC(=O)c1ccc2c(SCC(=O)O)c3c(nc2c1)CCC3	-7.5	-10.2	-1.0	0.2	0.6	-3.6	·	·
O=c1c2ccccc2cnn1Cc1n[nH]c(=S)n1-c1ccccc1	-1.7	39.2	-1.6	34.8*	-2.0	20.7	18.5	3.9
COc1ccc(S(=O)(=O)NCCCN2CCCC2=O)cc1OC	8.9	1.2	-3.9	5.0	-3.0	-11.2	·	·
CCN(CC)C(=O)c1csc(Nc2cccc3ccccc23)n1	39.0	1.7	1.1	31.8*	10.9	1.0	-17.9	3.8
CCOC(=O)c1c(-c2cccs2)csc1N	8.3	21.6	-3.8	36.0*	0.3	-5.2	-41.8	-1.9
CN1c2ccccc2C(C)(C)[C@]12C=Cc1cc(O)ccc1O2	-7.2	17.1	-0.1	48.2*	18.2	-5.8	-80.9	-5.3
COc1ccc(Cl)cc1-c1nc(N)nc(NC2CCCCC2)n1	4.2	4.7	-1.2	-6.7	-3.3	-1.7	·	·
Cc1ccc(C)c(C(=O)n2cnnc2N)c1	11.5	-6.1	4.4	35.0*	-2.2	-0.2	50.6*	-2.3
CCNC(=O)C(CC(C)C)NC(=O)C(CO)NC(=O)C1CCC(=O)N1 (stereo not given)	24.0	-16.8	-8.7	-1.2	-1.1	-6.2	·	·
Cc1nnc(SCC(=O)NNC(=O)CC#N)[nH]c1=O	-11.5	-5.2	-1.4	42.7*	-15.5	-1.5	27.6	3.9
Cc1c(Br)c(O)c(Br)c2sc(=O)oc12	51.3	12.2	7.6	36.3*	23.1	32.8	-34.4	-0.3
O=S(=O)(c1ccc(C2CCCCC2)cc1)N1CCN(c2ncccn2)CC1	-3.9	-4.8	-1.6	1.0	7.6	0.1	·	·
SMILES	SUMO HTRF inh	PfGluPho inh	A3A deaminase	PfM18AAP inh-1	HKDC1 inhibitor	A3G deaminase	PfM18AAP inh-2	CTSL1 confirm
C/C(=N\Nc1ccc2nncn2n1)c1ccccn1	-2.9	-10.0	16.7	40.0*	-4.6	-5.6	-19.7	0.1
CC(NC(=O)OCc1ccccc1)C(=O)Oc1cc2oc(=O)cc(-c3ccccc3)c2cc1Cl (stereo not given)	25.3	-45.8	0.2	-8.4	7.1	-2.9	·	·
COc1ccccc1CNc1ccc(CNc2ncn[nH]2)cc1	12.9	-16.7	-1.5	32.6*	-2.5	-6.4	-16.7	1.0
c1ccc2c(C3=NNC(=NC4CCCCC4)SC3)c[nH]c2c1	15.6	47.4	4.3	-7.1	-3.3	-10.6	·	·
CCN1C(=O)/C(=C2/SC(C)=C(C)N2CC)SC1=S	4.1	8.2	-6.3	37.7*	-5.5	-8.3	-30.6	0.5
Cc1cccc(C)c1-n1c(C)cc(/C=N\Nc2ccc([N+](=O)[O-])cn2)c1C	11.8	3.2	21.2	51.2*	-0.8	3.4	-24.1	3.4
CN(C)c1ccc(/C=N/N2C(=N)N(c3ccccc3)C(=S)C2=Nc2ccccc2)cc1	·	·	·	4.3	·	·	·	·
Oc1ccccc1-c1csc(-c2ccccc2)n1	8.1	12.1	-3.3	-7.9	0.0	-6.9	·	·
C[n+]1ccc(CC2C(=[N+]([O-])[O-])C=Nc3ncnn32)cc1 (stereo not given)	4.4	9.8	·	31.8*	-5.9	·	-10.5	5.6
CN(C)c1ccc(NC(N)=S)cc1	-3.4	16.8	-2.3	49.1*	-4.1	-9.8	19.5	-3.1
N#CCC(=O)N/N=C/c1ccc(OC2CSC2)cc1	-4.8	-5.0	-2.0	40.2*	-7.3	-7.5	-12.3	0.4
CC(Cl)C(=O)NNc1cccc(Cl)n1 (stereo not given)	-6.0	33.8	4.1	12.2	14.4	6.0	·	·
O=S(=O)(c1ccc(NC(=S)N2CCN(c3ccc(O)cc3)CC2)cc1)N1CCOCC1	9.2	50.1	2.0	33.7*	2.0	0.4	2.2	-4.9
O=C(C1CC1)N1CCN(c2ccc(O)cc2)CC1	-10.2	41.4	-6.2	43.1*	0.1	18.1	-31.6	-2.4
COc1cc(Cl)c(C)cc1NC(=S)NN	-11.6	17.6	3.6	31.9*	-6.9	24.0	21.1	-6.1
CNC(=S)NNc1nc(C)cc(C)n1	10.1	15.6	-5.5	68.1*	-0.8	-8.6	48.1*	-0.4
C[C@H](NC(=O)OC(C)(C)C)c1nnc(SCC(=O)c2ccc(Cl)cc2)o1	0.1	7.7	1.9	-2.9	0.6	-0.5	·	·
Cc1ccc(NS(=O)(=O)c2cc(NC(=O)c3ccc4c(c3)NC(=O)CS4)ccc2Cl)c(C)c1	-3.3	44.8	-2.2	31.7*	-1.6	32.1	-23.7	-9.7
CCN1CCN(C(CNS(=O)(=O)c2ccc(C)cc2)c2ccccc2)CC1 (stereo not given)	12.7	-4.5	0.2	2.6	-5.7	-2.6	·	·
CN(C)c1ccc(CNc2ncn[nH]2)cc1	-13.0	-5.9	0.2	36.9*	1.0	-0.7	-8.9	-1.5
O=C1[C@@H]2Cc3c([nH]c4ccccc34)C(c3ccccc3)N2C(=O)CN1C1CCN(Cc2ccccc2)CC1 (stereo not given in full)	-8.9	6.5	1.7	40.6*	3.8	-0.4	-45.6	2.4
